Measurements as given in EPA's CvTdb concentration-time database.

Tests used:
Rat [1] = assay: concentration in plasma after dosing; conditions: dosed: 2-Hydroxy-4-methoxybenzophenone, 8 mg/kg, iv, Female, F344
Mouse [2] = assay: concentration in plasma after dosing; conditions: 2.5 min; dosed: 2-Hydroxy-4-methoxybenzophenone; 250 mg/kg; oral; Male; B6C3F1
Mouse [3] = assay: concentration in plasma after dosing; conditions: 0.25 h; dosed: 2-Hydroxy-4-methoxybenzophenone; 250 mg/kg; oral; Female; B6C3F1
Rat [4] = assay: concentration in plasma after dosing; conditions: 0.25 h; dosed: 2-Hydroxy-4-methoxybenzophenone; 500 mg/kg; oral; Male; F344
Mouse [5] = assay: concentration in plasma after dosing; conditions: 0.25 h; dosed: 2-Hydroxy-4-methoxybenzophenone; 500 mg/kg; oral; Male; B6C3F1
Rat [6] = assay: concentration in plasma after dosing; conditions: dosed: Nitrite, 40 mg/kg, oral, Female, F344
Rat [7] = assay: concentration in plasma after dosing; conditions: 0.5 h; dosed: Nitrite; 40 mg/kg; oral; Male; F344
Rat [8] = assay: concentration in plasma after dosing; conditions: dosed: Nitrite, 80 mg/kg, oral, Female, F344
Rat [9] = assay: concentration in kidney after dosing; conditions: 192 h; dosed: Perfluorooctanoic acid; 12 mg/kg; oral; Male; Harlan Sprague Dawley
Rat [10] = assay: concentration in brain after dosing; conditions: 12 h; dosed: Perfluorooctanoic acid; 80 mg/kg; oral; Female; Harlan Sprague Dawley
Rat [11] = assay: concentration in plasma after dosing; conditions: dosed: 678-39-7, 12 mg/kg, iv, Male, F344
Rat [12] = assay: concentration in liver after dosing; conditions: 12 h; dosed: Perfluorooctanoic acid; 12 mg/kg; oral; Male; Harlan Sprague Dawley
Rat [13] = assay: concentration in plasma after dosing; conditions: dosed: Potassium Perfluorobutane Sulfonate, 4 mg/kg, oral, Male, Harlan Sprague Dawley
Rat [14] = assay: concentration in liver after dosing; conditions: 0.5 h; dosed: Potassium Perfluorobutane Sulfonate; 20 mg/kg; oral; Female; Harlan Sprague Dawley
Rat [15] = assay: concentration in plasma after dosing; conditions: dosed: Potassium Perfluorobutane Sulfonate, 4 mg/kg, iv, Male, F344
rat [16] = assay: concentration in kidney after dosing (ugEq/g tissue); conditions: dosed: benzo[a]pyrene, iv, male, Wistar
human = assay: amount in urine after dosing (umol)
In short: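 A PubMed search, classifier screening and manual review identified published in vivo toxicokinetic studies, which together with two structured collections supplied concentration-versus-time and amount-versus-time points. Points were mostly digitised from plot screenshots with WebPlotDigitizer, otherwise copied from tables. Dose, route, subject details and medium were hand-curated from each paper, and sampling and analytical methods are those of the sources, often unreported.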

COc1ccc(C(=O)c2ccccc2)c(O)c1 [2-Hydroxy-4-methoxybenzophenone]
Rat [1]
Conditions | concentration in plasma [ng/mL]
2 h | 111
10 min | 2560

Conditions | concentration in plasma [ng/mL]
Mouse [2] | 18.2
Mouse [3] | 88.3
Mouse [5] | 468
Rat [4] | 902

O=N[O-] [Nitrite]
concentration in plasma [ng/mL]
Conditions | 1 h | 2 h | 6 h | 10 min
Rat [6] | 4300 | 1800 | – | –
Rat [8] | – | – | 1800 | 24800

Conditions | concentration in plasma [ng/mL]
Rat [7] | 1900

O=C(O)C(F)(F)C(F)(F)C(F)(F)C(F)(F)C(F)(F)C(F)(F)C(F)(F)F [Perfluorooctanoic acid]
Conditions | concentration in brain [ng/g] | concentration in kidney [ng/g] | concentration in liver [ng/g]
Rat [9] | – | 21000 | –
Rat [10] | 1000 | – | –
Rat [12] | – | – | 63300

Rat [11]
Conditions | concentration in plasma [ng/mL]
0.5 h | 210
9 h | 521

O=S(=O)([O-])C(F)(F)C(F)(F)C(F)(F)C(F)(F)F.[K+] [Potassium Perfluorobutane Sulfonate]
concentration in plasma [ng/mL]
Conditions | 0.25 h | 0.5 h | 6 h | 12 h
Rat [13] | 3220 | – | 9970 | –
Rat [15] | – | 19100 | – | 1620

Conditions | concentration in liver [ng/g]
Rat [14] | 48000

c1ccc2c(c1)cc1ccc3cccc4ccc2c1c34 [benzo[a]pyrene]
concentration in kidney, rat [16]
Conditions | 2 mg/kg | 6 mg/kg | 15 mg/kg
0.5 h | 4.64 | 7.09 | 20.1
0.75 h | 4.02 | 7.57 | 16.8
1 h | 2.67 | 6.12 | 15.1
1.5 h | 1.31 | 2.25 | 13.6
2 h | 0.21 | 0.8 | 5.37
3 h | 0.23 | 0.2 | 1.77
4 h | 0.07 | 0.15 | 0.8
5 h | 0.06 | 0.09 | 0.36
5 min | 7 | 12.4 | 30.8
6 h | 0.08 | 0.11 | 0.35
8 h | 0.08 | 0.09 | 0.25
10 min | 7.09 | 15.9 | 25.2
20 min | 7.68 | 11.7 | 22.5
24 h | – | – | 0.05
32 h | – | – | 0.01

CC(C)(C)O [tert-butyl alcohol]
amount in urine, human, inhalation, duration: 4 hr
Conditions | dosed: ethyl tert-butyl ether | dosed: methyl tert-butyl ether
0 h, 4.5 ppm | – | 0.221
0 h, 40.6 ppm | 2.39 | –
0.1079 h, 38.7 ppm | – | 6.16
2 s, 4.5 ppm | 0.655 | –
5.895 h, 40.6 ppm | 5.98 | –
5.968 h, 4.5 ppm | 1.15 | –
6.052 h, 4.5 ppm | – | 0.993
6.07 h, 38.7 ppm | – | 7.53
11.89 h, 40.6 ppm | 5.18 | –
11.9 h, 4.5 ppm | – | 0.993
11.92 h, 38.7 ppm | – | 6.16
12.14 h, 4.5 ppm | 0.764 | –
17.89 h, 40.6 ppm | 3.59 | –
18.05 h, 4.5 ppm | 0.545 | 0.221
18.09 h, 38.7 ppm | – | 4.11
23.89 h, 40.6 ppm | 1.59 | –
23.9 h, 4.5 ppm | – | 0.221
23.95 h, 38.7 ppm | – | 2.74
24.02 h, 4.5 ppm | 0.545 | –
29.89 h, 40.6 ppm | 1.39 | –
30.05 h, 4.5 ppm | – | 0.221
30.12 h, 38.7 ppm | – | 4.11
30.19 h, 4.5 ppm | 0.273 | –
35.9 h, 4.5 ppm | – | 0.11
35.97 h, 38.7 ppm | – | 2.74
36.11 h, 40.6 ppm | 0.598 | –
42.11 h, 40.6 ppm | 0.598 | –
42.14 h, 38.7 ppm | – | 0.685
48.11 h, 40.6 ppm | 0.797 | –
48.29 h, 4.5 ppm | 0.0545 | –
54.17 h, 38.7 ppm | – | 0.685
71.95 h, 38.7 ppm | – | 0.685
72.05 h, 40.6 ppm | 0.199 | –

human, dosed: methyl tert-butyl ether, oral
Conditions | amount in urine
0 h, 5 mg | 0.0137
5.859 h, 15 mg | 0.646
6.163 h, 5 mg | 0.274
12.01 h, 5 mg | 0.233
12.04 h, 15 mg | 0.568
17.9 h, 15 mg | 0.329
18.18 h, 5 mg | 0.123
24.08 h, 15 mg | 0.292
24.24 h, 5 mg | 0.0548
29.94 h, 15 mg | 0.214
30.19 h, 5 mg | 0.0685
36.12 h, 15 mg | 0.136
36.25 h, 5 mg | 0.0548
41.98 h, 15 mg | 0.138
42.1 h, 5 mg | 0.0137
48.05 h, 15 mg | 0.101
54.02 h, 15 mg | 0.143
